Calls of active or inactive are those of the source. The rule behind the calls is not given here.
Assays:
Neutrophil [1] = experiment: Antiinflammatory activity in Wistar rat neutrophils assessed as decrease in PGE2 level at 10 nM after 18 hrs by EIA; assay type: functional, cell-based
How it was run: (§1)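 Neutrophils were taken from male Wistar rats 4 h after intraperitoneal oyster glycogen (1%, 10 mL). Cells were cultured in RPMI1640 with 10% FBS, with compound at 10 nM, with or without LPS, for 18 h. PGE₂ in the culture supernatant was quantified by EIA. Data are the mean ± s.e.m. of cells from four animals, compared against medium-only control cells.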

Neutrophil [2] = experiment: Antiinflammatory activity in Wistar rat neutrophils assessed as decrease in LPS-induced PGE2 secretion at 10 nM after 18 hrs by EIA; assay type: functional, cell-based; how it was run: as §1
[3] = target: T1, Prostaglandin G/H synthase 1 (Rattus norvegicus) (UniProt Q63921); experiment: Inhibition of COX-1 in rat leukocytes assessed as reduction in PGE2 production from arachidonic acid at 10 nM preincubated for 10 mins by EIA; assay type: cell-based
T1 sequence (whole entry): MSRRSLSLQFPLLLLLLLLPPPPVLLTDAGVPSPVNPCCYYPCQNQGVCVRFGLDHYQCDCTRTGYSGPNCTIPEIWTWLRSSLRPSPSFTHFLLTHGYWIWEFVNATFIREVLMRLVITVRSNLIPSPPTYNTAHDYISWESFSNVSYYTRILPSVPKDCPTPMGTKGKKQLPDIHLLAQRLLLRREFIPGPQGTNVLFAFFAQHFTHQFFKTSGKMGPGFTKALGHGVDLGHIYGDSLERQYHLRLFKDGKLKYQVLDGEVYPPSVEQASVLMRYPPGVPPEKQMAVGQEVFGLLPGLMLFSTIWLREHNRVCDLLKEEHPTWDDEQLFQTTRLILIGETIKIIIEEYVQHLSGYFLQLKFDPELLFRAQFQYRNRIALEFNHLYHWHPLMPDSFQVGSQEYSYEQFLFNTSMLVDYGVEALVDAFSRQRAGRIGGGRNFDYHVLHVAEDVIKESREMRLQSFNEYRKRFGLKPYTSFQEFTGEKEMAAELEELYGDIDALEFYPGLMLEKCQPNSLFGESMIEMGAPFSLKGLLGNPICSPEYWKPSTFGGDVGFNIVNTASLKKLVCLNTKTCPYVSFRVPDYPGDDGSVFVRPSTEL

[4] = Cytotoxicity against Wistar rat neutrophils assessed as reduction in cell viability at 10 nM after 18 hrs by trypan blue staining method; assay type: cell-based; details: neutrophil, 0.01 µM
How it was run: (§2)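 Neutrophils were elicited in male Wistar rats by intraperitoneal oyster glycogen (1%, 10 mL) and harvested after 4 h. Cells were exposed to compound at 1, 10, 100 or 1000 nM, with or without LPS, for 18 h in RPMI1640 with 10% FBS. Viability was scored by trypan blue staining against medium-only controls.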

[5] = Cytotoxicity against LPS-stimulated Wistar rat neutrophils assessed as reduction in cell viability at 10 nM after 18 hrs by trypan blue staining method; assay type: cell-based; details: neutrophil, 0.01 µM; how it was run: as §2

| SMILES | inhibition [3] | Activity (Neutrophil [1]) | Activity (Neutrophil [2]) | Activity [4] | Activity [5] |
| --- | --- | --- | --- | --- | --- |
| Cc1ccc(-c2cc(C(F)(F)F)nn2-c2ccc(S(N)(=O)=O)cc2)cc1 | – | inactive | Active | – | – |
| COc1ccc(-c2ccc(-c3cccc(NC(=O)[C@H](CCC(=O)OC(C)(C)C)NC(=O)OCC4c5ccccc5-c5ccccc54)c3)o2)cc1 | inactive | – | – | – | – |
| COc1ccc(-c2ccc(-c3cccc(NC(=O)[C@H](COC(=O)c4ccccc4)NC(=O)OC(C)(C)C)c3)o2)cc1 | inactive | – | – | – | – |
| COc1ccc(-c2ccc(-c3cccc(NC(=O)[C@H](CSCc4ccccc4)NC(=O)OCc4ccccc4)c3)o2)cc1 | inactive | inactive | inactive | Non-toxic | Non-toxic |
| COc1ccc(-c2ccc(-c3cccc(NC(=O)[C@H](CCCNC(=N)NS(=O)(=O)c4ccc(C)cc4)NC(=O)OC(C)(C)C)c3)o2)cc1 | inactive | – | – | – | – |

Now from value to compound, other results behind:

| inhibition [3] | SMILES | Activity (Neutrophil [1]) | Activity (Neutrophil [2]) | Activity [4] | Activity [5] |
| --- | --- | --- | --- | --- | --- |
| inactive | COc1ccc(-c2ccc(-c3cccc(NC(=O)CNC(=O)OC(C)(C)C)c3)o2)cc1 | – | – | – | – |
| inactive | COc1ccc(-c2ccc(-c3cccc(NC(=O)[C@H](C)NC(=O)OC(C)(C)C)c3)o2)cc1 | – | – | – | – |
| inactive | COc1ccc(-c2ccc(-c3cccc(NC(=O)[C@H](Cc4ccccc4)NC(=O)OC(C)(C)C)c3)o2)cc1 | inactive | inactive | Non-toxic | Non-toxic |
| inactive | COc1ccc(-c2ccc(-c3cccc(NC(=O)[C@H](CC(C)C)NC(=O)OC(C)(C)C)c3)o2)cc1 | – | – | – | – |
| inactive | COc1ccc(-c2ccc(-c3cccc(NC(=O)[C@@H]4CCCN4C(=O)OC(C)(C)C)c3)o2)cc1 | inactive | Active | Non-toxic | Non-toxic |
| inactive | COc1ccc(-c2ccc(-c3cccc(NC(=O)[C@@H](NC(=O)OC(C)(C)C)C(C)C)c3)o2)cc1 | inactive | inactive | Non-toxic | Non-toxic |
| inactive | COc1ccc(-c2ccc(-c3cccc(NC(=O)[C@H](CCSC)NC(=O)OC(C)(C)C)c3)o2)cc1 | – | – | – | – |
